Compound activity as filed in PubChem BioAssay.
Hits are enriched below; roughly 1.6% of the tested compounds scored in any of these assays.
NCF1 inh: inhibitors of human p47phox binding; inhibition, % at 24.7 µM; AID 1274; P14598; p47phox/p22phox peptide binding, fluorescence polarization, 2 h; 220,000 tested, 0.53% active;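 also: 0% = p47phox with labelled peptide and 100% = labelled peptide alone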
14-3-3 Bad PPI: disrupts binding of bovine 14-3-3 zeta to phospho-Bad peptide; TR-FRET 14-3-3zeta/Dy647-pBad peptide displacement, 1 h; inhibition, % at 21.7 µM; P63103; AID 781; 220,000 tested, 0.71% active;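 active = inhibition above about 70%, limit read from the data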;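 also: 0% = full 14-3-3 plus peptide FRET controls and 100% = background without 14-3-3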
eIF4E 4G PPI: eIF4E/eIF4G interaction inhibition in translation initiation; AID 782; P63073+Q04637; 220,000 tested, 0.37% active; TR-FRET eIF4E-eIF4GI(517-606) binding, 2 h; inhibition, % at 21.7 µM;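 also: 0% = full FRET control wells and 100% = background wells lacking eIF4GI fragment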
p97 ATPase inh: inhibitors of human p97 ATPase; P55072; recombinant p97 ATPase, Kinase-Glo ATP luminescence, 3 h; 220,000 tested, 0.42% active; inhibition, % at 8 µM; in the data active = inhibition above about 15%;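 also: 0% = DMSO vehicle and 100% = wells lacking enzyme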
Target sequence (P55072 whole entry, looked up): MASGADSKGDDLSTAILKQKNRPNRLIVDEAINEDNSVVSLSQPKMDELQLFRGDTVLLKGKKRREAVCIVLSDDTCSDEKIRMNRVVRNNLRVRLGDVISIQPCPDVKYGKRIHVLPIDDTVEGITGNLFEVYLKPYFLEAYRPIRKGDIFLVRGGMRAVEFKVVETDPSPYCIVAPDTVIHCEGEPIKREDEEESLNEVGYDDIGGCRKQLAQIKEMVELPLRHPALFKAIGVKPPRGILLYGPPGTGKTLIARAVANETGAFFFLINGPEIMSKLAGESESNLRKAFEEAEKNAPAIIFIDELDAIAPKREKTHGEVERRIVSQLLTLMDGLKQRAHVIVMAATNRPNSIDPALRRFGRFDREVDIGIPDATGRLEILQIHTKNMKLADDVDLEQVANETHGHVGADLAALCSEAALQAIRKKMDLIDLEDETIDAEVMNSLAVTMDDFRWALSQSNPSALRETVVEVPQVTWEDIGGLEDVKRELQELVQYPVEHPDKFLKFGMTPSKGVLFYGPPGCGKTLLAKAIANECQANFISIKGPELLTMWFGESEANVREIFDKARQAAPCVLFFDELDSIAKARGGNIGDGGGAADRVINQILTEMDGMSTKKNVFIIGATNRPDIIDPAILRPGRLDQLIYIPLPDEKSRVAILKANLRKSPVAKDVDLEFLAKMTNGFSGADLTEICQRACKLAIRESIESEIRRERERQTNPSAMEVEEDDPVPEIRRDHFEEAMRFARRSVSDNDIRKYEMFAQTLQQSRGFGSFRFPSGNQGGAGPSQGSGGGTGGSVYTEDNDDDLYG
TbMetRS inhib: blocks T. brucei methionyl-tRNA synthetase activity. 360,000 tested, 0.4% active. inhibition, % at 11.9 µM. purified T. brucei MetRS, ATP depletion, Kinase-Glo luminescence;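 active = inhibition above a per-plate cutoff of the control wells' mean inhibition plus 3 SD, cut at about 5.5% in these data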;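 also: 0% = DMSO wells median and 100% = median of wells with control inhibitor compound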
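Material: T. brucei methionyl-tRNA synthetase, purified; reagent: substrates ATP, L-methionine and bulk Escherichia coli tRNA; dosing: 11.9 µM single point; timing: 15 min plus 2 h at 25 °C; detection: luminescence of leftover ATP; evaluation: % inhibition; control set: DMSO-only wells as low control; replicates: singlicate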
SUMO HTRF inh: blocks human SUMOylation mediated by UBC9; HTRF SUMOylation assay, SAE1/SAE2 + UBC9, in vitro; 290,000 tested, 0.36% active; inhibition, % at 35 µM; P63279; in the data active = inhibition above about 50%, passing the limit was not always enough
p97 confirm: confirmation of human p97 ATPase inhibitors; shares compounds with p97 ATPase inh; recombinant p97 ATPase, Kinase-Glo ATP luminescence; inhibition, % at 8 µM; 760 tested, 44% active;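 active = percent inhibition of p97 ATPase above a set limit, the primary screen's mean plus 3 SD, cut at about 15% in these data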;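 also: 0% = DMSO wells and 100% = wells lacking p97 protein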
The depositor's hits bear a star; x = not tested or not shown.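 The calls were made as follows, unless noted: active = inhibition above about 30% (limit read from the data); inactive = the rest.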

SMILES	NCF1 inh	14-3-3 Bad PPI	eIF4E 4G PPI	p97 ATPase inh	TbMetRS inhib	SUMO HTRF inh	p97 confirm
COC(=O)c1ccccc1-c1ccc(C(c2c(C)[nH][nH]c2=O)c2c(C)[nH][nH]c2=O)o1	-9.8	-6.6	2.8	19.8*	0.0	97.2	5.5
CC(C)C(NC(=O)C1CC(=O)N(Cc2ccccc2)C1)c1nc2ccccc2[nH]1 (centres undefined)	x	x	x	x	-0.2	x	x
Cn1c(N)c(C#N)c2c(c1=S)CSC(C)(C)C2	4.1	4.0	0.4	-0.3	0.3	47.5	x
CN1CCN(C(=O)c2ccccc2NC(=O)c2ccccc2)CC1	x	x	x	x	-0.2	4.4	x
O=C(OCc1ccccc1)C1=[N+]([O-])OC(C(=O)OCc2ccccc2)C1c1c[nH]c2ccccc12 (centres undefined)	-1.8	-3.9	-11.8	28.5*	0.0	-13.8	35.5*
Cc1nccn1CC(=O)N/N=C/c1cccc(O)c1	-6.2	-10.5	4.2	-0.1	-0.3	28.5	x
CCC(=O)Nc1nc(C)c(-c2csc(Nc3ccc(C(=O)O)cc3)n2)s1	x	x	x	x	0.0	1.6	x
COc1cccc(-n2c(SCC(=O)NCc3ccco3)nnc2-c2c[nH]c3ccccc23)c1	-0.8	2.7	1.4	0.3	5.1	-8.2	x
CN(C)C=NC(=O)c1cn(-c2ccc(F)cc2)c(=O)c2ccccc12	2.3	5.5	3.5	16.1*	0.1	1.2	1.6
COc1ccccc1N1CCN(Cc2cc(=O)n3ccsc3n2)CC1	-3.6	-16.5	1.6	16.1*	-1.3	2.3	8.7
CN1CCN(CCCNC(=O)c2cn(C3CCCCC3)c(=O)c3c2c2ccccc2n3C)CC1	-9.5	5.6	4.1	23.2*	-1.6	-19.0	4.0
CSC1=NSC2=NC(=O)/C(=C\c3coc4ccccc4c3=O)C(=N)N12	-95.5	23.9	25.5	8.7	-0.4	-3.8	x
CC(=O)Nc1ccc(NC(=O)c2ccc(COc3ccc4c(C)cc(=O)oc4c3)cc2)cc1	-25.7	50.6	9.3	0.5	x	23.3	x
CCC(C)n1c(NC(=O)c2ccccc2)c(C#N)c2nc3ccccc3nc21 (centres undefined)	x	x	x	27.0*	3.1	x	3.9
COCC(=O)N(CCc1ccc(OC)c(OC)c1)Cc1nc2ccccc2c(=O)[nH]1	-7.1	-7.2	5.2	16.4*	-1.0	24.9	7.8
COc1cc(C(=O)NCC(c2ccco2)N2CCOCC2)cc(OC)c1OC (centres undefined)	x	x	x	x	-0.4	x	x
CC(=O)c1ccc(OCC(=O)NC(=O)NC2CCCCC2)cc1	x	x	x	x	-0.3	12.9	x
O=C(COC(=O)C12CC3CC(CC(Br)(C3)C1)C2)Nc1c(F)cccc1F	x	x	x	x	0.0	x	x
Cc1ccc(C)c(NC(=O)c2cnc3n(c2=O)CCS3)c1	-3.4	-3.1	1.9	29.2*	-2.1	11.8	19.8*
O=C(CCl)Nc1nc(-c2ccco2)c(-c2ccco2)s1	-25.6	16.7	0.1	17.9*	0.5	81.5*	42.4*
CC1=NN(c2ccccc2)C(=O)C1	-10.1	-3.6	-0.4	20.5*	1.9	94.1	6.1
C/C(=N\NC(=O)C1COc2ccccc2O1)c1cc2ccccc2o1 (centres undefined)	0.0	3.7	-1.5	-8.0	-0.3	10.0	x
Cc1ccccc1-c1cc2nc(NCc3ccccc3F)n(C)c(=O)c2s1	x	x	x	x	-0.4	x	x
COc1cc(NC(=O)CSc2nc3[nH]ncc3c(=O)n2-c2ccccc2)cc(OC)c1OC	x	x	x	x	-0.2	x	x
Cc1nc(NC(=O)c2ccccc2)sc1-c1csc(Nc2ccc(C(=O)O)cc2)n1	-38.4	74.6*	34.9*	15.0*	0.2	41.3	15.5*
SMILES	NCF1 inh	14-3-3 Bad PPI	eIF4E 4G PPI	p97 ATPase inh	TbMetRS inhib	SUMO HTRF inh	p97 confirm
O=c1cc(SCc2ccccc2)nc[nH]1	x	x	x	x	0.1	x	x
Cc1ccc(S(=O)c2ccc(NC(=O)C3CC3)cc2C#N)cc1 (centres undefined)	-2.2	7.2	1.4	16.9*	0.4	1.9	3.5
COC(=O)[C@]12CCCCC=C1N(Cc1ccc3c(c1)OCO3)C(=O)[C@H](CC(=O)NCC13CC4CC(CC(C4)C1)C3)C2	x	x	x	x	-0.5	x	x
O=C(O)c1cccc(CN2C(=O)SC(Nc3cccc4ccccc34)C2=O)c1 (centres undefined)	-7.1	0.2	-1.4	17.1*	-0.4	5.9	12.7
CC(C)(C)OC(=O)NCCCCCO	x	x	x	x	-1.0	x	x
CCCCCOc1ccc(Br)cc1CSC(=N)N	2.1	0.4	-2.1	5.8	1.6	5.7	x
Cc1sc2nc(CN3CCOCC3)nc(N3CCN(S(=O)(=O)c4ccccc4)CC3)c2c1C	x	x	x	x	-0.2	x	x
Cn1c(=NC(=O)c2ccco2)sc2ccccc21	-1.7	-1.7	4.0	-1.2	-0.9	13.9	x
O=C(NC(=S)N1CCOCC1)c1cc2ccccc2o1	-6.0	-8.6	-1.0	-3.6	-0.6	5.9	x
Cc1ccc(NC(=S)N2CCCC(O)C2)cc1 (centres undefined)	2.8	4.7	-2.4	59.7*	-0.8	4.9	2.0
COc1cc(/C=c2\sc3n(c2=O)C(c2ccccc2)C(c2ccccc2)=NN=3)ccc1O (centres undefined)	-28.0	2.0	-8.7	16.2*	-0.2	-4.0	9.4
COc1ccc(/C=N/NC(=O)Cn2ccnc2C)cc1OC	-4.2	0.4	-4.9	17.7*	-0.6	5.9	5.4
CCCCOc1ccc(C(=O)NCC(=O)OCCCOC(=O)CNC(=O)c2ccc(OCCCC)cc2)cc1	x	x	x	x	0.2	x	x
NC(Cc1ccc(F)cc1)c1csc(Nc2ccc(C(=O)c3ccccc3)cc2)n1 (centres undefined)	x	x	x	x	-0.3	x	x
O=C(CN(C(=O)Cn1nnc(-c2cccs2)n1)c1ccc2c(c1)OCCO2)NC1CCCCC1	-4.1	-1.6	-8.7	15.4*	-0.7	9.2	7.2
CCNC(=O)Oc1ccc[nH]c1=O	4.8	-2.4	-0.4	17.1*	-0.4	88.3*	4.9
Cc1ccc(NC(=S)Nc2cccc3cnccc23)cc1C	0.2	-14.6	-4.7	24.0*	-2.1	95.5	3.2
O=C(Nc1ccc(F)cc1)C1C(c2ccccc2)C1(Cl)Cl (centres undefined)	11.0	10.9	8.4	40.9*	-0.9	-4.5	46.9*
Cc1[nH]c2ccccc2c1C(=O)COC(=O)c1ccc([N+](=O)[O-])s1	-6.2	11.5	3.1	39.1*	0.4	-2.3	31.3*
COc1cc(C(=O)NC(=S)Nc2ccc3[nH]c(=O)[nH]c3c2)cc(OC)c1OC	x	x	x	x	0.5	-20.1	x
Cn1nc(C(=O)NCc2ccccc2)c2ccccc2c1=O	-0.6	4.5	9.8	2.5	-0.3	25.3	x
O=C(Cn1c2ccccc2c(=O)c2ccccc21)N/N=C/c1cc([N+](=O)[O-])ccc1N1CCCCCC1	-20.8	x	x	3.5	0.2	x	x
COC(=O)c1cc(=O)n(-c2ccc(C(F)(F)F)cc2)[nH]1	-20.2	1.3	2.7	3.5	0.3	-7.7	x
N#Cc1c(NC(=O)c2ccc(Br)o2)n(-c2ccccc2)c2nc3ccccc3nc12	-17.3	8.7	-3.0	46.6*	1.4	95.1*	41.0*
